Test results from ChEMBL document CHEMBL2203123, “Synthesis and biological evaluation of some hydrazone derivatives as new anticandidal and anticancer agents” (Eur J Med Chem, 2012).
Converted amounts (≈) assume the structure as drawn.

How the values were obtained:
[1] = test system: Salmonella typhimurium; assay: Genotoxicity against Salmonella typhimurium TA100 assessed as fold increase in revertants at 0.156 mg/ml after 90 mins by Ames MPF test in presence of S9 fraction relative to baseline; type: toxicity, organism-based; conditions: salmonella enterica subsp. enterica serovar typhimurium, s9, 1.5 h
Method in brief: (§1)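 Ames MPF fluctuation test, TA98 and TA100: overnight cultures reincubated 90 min, then exposed 90 min at 37 °C to compounds at 0.156-5 mg/mL (in DMSO) with or without 4.5% v/v S9; indicator medium added, 48 wells per sample scored yellow after 48 h, triplicate. Fold over baseline = mean positive wells / (mean of DMSO control + 1 SD).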

[2] = test system: Salmonella typhimurium; assay: Genotoxicity against Salmonella typhimurium TA98 assessed as fold increase in revertants at 5 mg/ml after 90 mins by Ames MPF test in presence of S9 fraction relative to baseline; type: toxicity, organism-based; conditions: salmonella enterica subsp. enterica serovar typhimurium, s9, 1.5 h; method in brief: as §1
[3] = test system: Salmonella typhimurium; assay: Genotoxicity against Salmonella typhimurium TA98 assessed as fold increase in revertants at 5 mg/ml after 90 mins by Ames MPF test in absence of S9 fraction relative to baseline; type: toxicity, organism-based; conditions: salmonella enterica subsp. enterica serovar typhimurium, 1.5 h; method in brief: as §1
[4] = test system: Salmonella typhimurium; assay: Genotoxicity against Salmonella typhimurium TA1535/pSK1002 assessed as growth factor ratio at 0.63 mg/ml by umuC assay in absence of S9 fraction; type: toxicity, organism-based; conditions: salmonella enterica subsp. enterica serovar typhimurium
Method in brief: (§2)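 umuC Easy CS: TA1535/pSK1002 grown overnight in ampicillin TG medium at 37 °C, then exposed 2 h at 37 °C to compounds at 5, 2.5, 1.25, 0.63 mg/mL with or without S9. Diluted into fresh medium for 2 h growth (OD600), then β-galactosidase with ONPG 30 min at 28 °C, OD420. Positive controls 2-aminoanthracene (+S9), […] (−S9).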

[5] = test system: Salmonella typhimurium; assay: Genotoxicity against Salmonella typhimurium TA1535/pSK1002 assessed as growth factor ratio at 0.63 mg/ml by umuC assay in presence of S9 fraction; type: toxicity, organism-based; conditions: salmonella enterica subsp. enterica serovar typhimurium; method in brief: as §2
[6] = test system: Salmonella typhimurium; assay: Genotoxicity against Salmonella typhimurium TA98 assessed as fold increase in revertants at 2.5 mg/ml after 90 mins by Ames MPF test in absence of S9 fraction relative to baseline; type: toxicity, organism-based; conditions: salmonella enterica subsp. enterica serovar typhimurium, 1.5 h; method in brief: as §1
[7] = test system: Salmonella typhimurium; assay: Genotoxicity against Salmonella typhimurium TA98 assessed as fold increase in revertants at 0.156 mg/ml after 90 mins by Ames MPF test in absence of S9 fraction relative to baseline; type: toxicity, organism-based; conditions: salmonella enterica subsp. enterica serovar typhimurium, 1.5 h; method in brief: as §1
[8] = test system: Salmonella typhimurium; assay: Genotoxicity against Salmonella typhimurium TA1535/pSK1002 assessed as growth factor ratio at 2.5 mg/ml by umuC assay in presence of S9 fraction; type: toxicity, organism-based; conditions: salmonella enterica subsp. enterica serovar typhimurium; method in brief: as §2
[9] = test system: Salmonella typhimurium; assay: Genotoxicity against Salmonella typhimurium TA100 assessed as fold increase in revertants at 1.25 mg/ml after 90 mins by Ames MPF test in presence of S9 fraction relative to baseline; type: toxicity, organism-based; conditions: salmonella enterica subsp. enterica serovar typhimurium, s9, 1.5 h; method in brief: as §1
[10] = Genotoxicity against Salmonella typhimurium TA1535/pSK1002 assessed as induction ratio at 5 mg/ml by umuC assay in presence of S9 fraction; type: toxicity, organism-based; conditions: salmonella enterica subsp. enterica serovar typhimurium, Salmonella typhimurium TA1535/pSK1002 with S9 fraction; method in brief: as §2
[11] = test system: Pichia kudriavzevii; assay: Antifungal activity against Candida krusei NRRL Y-7179 after 24 hrs by microdilution susceptibility assay; type: functional; conditions: NRRL Y-7179, 24 h
Method in brief: (§3)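 Broth microdilution in Mueller Hinton Broth, compounds from DMSO stocks diluted serially; inocula standardized to 10^6 CFU/mL (McFarland 0.5) from overnight MHB cultures. Plates held 37 °C for 24 h; MIC taken as first well without turbidity, aided by 1% tetrazolium violet added for 3 h at 37 °C. Ketoconazole reference.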

[12] = test system: Salmonella typhimurium; assay: Genotoxicity against Salmonella typhimurium TA100 assessed as fold increase in revertants at 1.25 mg/ml after 90 mins by Ames MPF test in absence of S9 fraction relative to baseline; type: toxicity, organism-based; conditions: salmonella enterica subsp. enterica serovar typhimurium, 1.5 h; method in brief: as §1
[13] = test system: Salmonella typhimurium; assay: Genotoxicity against Salmonella typhimurium TA1535/pSK1002 assessed as growth factor ratio at 2.5 mg/ml by umuC assay in absence of S9 fraction; type: toxicity, organism-based; conditions: salmonella enterica subsp. enterica serovar typhimurium; method in brief: as §2
[14] = test system: Salmonella typhimurium; assay: Genotoxicity against Salmonella typhimurium TA98 assessed as fold increase in revertants at 0.3125 mg/ml after 90 mins by Ames MPF test in presence of S9 fraction relative to baseline; type: toxicity, organism-based; conditions: salmonella enterica subsp. enterica serovar typhimurium, s9, 1.5 h; method in brief: as §1
[15] = test system: Nakaseomyces glabratus; assay: Antifungal activity against Candida glabrata Osmangazi University clinical isolate after 24 hrs by microdilution susceptibility assay; type: functional; method in brief: as §3
[16] = test system: Candida albicans; assay: Antifungal activity against Candida albicans clinical isolate after 24 hrs by microdilution susceptibility assay; type: functional; method in brief: as §3
[17] = Genotoxicity against Salmonella typhimurium TA1535/pSK1002 assessed as induction ratio at 2.5 mg/ml by umuC assay in absence of S9 fraction; type: toxicity, organism-based; conditions: salmonella enterica subsp. enterica serovar typhimurium, Salmonella typhimurium TA1535/pSK1002 without S9 fraction; method in brief: as §2
[18] = test system: Salmonella typhimurium; assay: Genotoxicity against Salmonella typhimurium TA100 assessed as fold increase in revertants at 0.625 mg/ml after 90 mins by Ames MPF test in absence of S9 fraction relative to baseline; type: toxicity, organism-based; conditions: salmonella enterica subsp. enterica serovar typhimurium, 1.5 h; method in brief: as §1
[19] = test system: Candida albicans; assay: Antifungal activity against Candida albicans ATCC 90028 after 24 hrs by microdilution susceptibility assay; type: functional; conditions: ATCC 90028, 24 h; method in brief: as §3
[20] = test system: Salmonella typhimurium; assay: Genotoxicity against Salmonella typhimurium TA100 assessed as fold increase in revertants at 5 mg/ml after 90 mins by Ames MPF test in presence of S9 fraction relative to baseline; type: toxicity, organism-based; conditions: salmonella enterica subsp. enterica serovar typhimurium, s9, 1.5 h; method in brief: as §1
[21] = test system: Salmonella typhimurium; assay: Genotoxicity against Salmonella typhimurium TA100 assessed as fold increase in revertants at 0.625 mg/ml after 90 mins by Ames MPF test in presence of S9 fraction relative to baseline; type: toxicity, organism-based; conditions: salmonella enterica subsp. enterica serovar typhimurium, s9, 1.5 h; method in brief: as §1
[22] = test system: Salmonella typhimurium; assay: Genotoxicity against Salmonella typhimurium TA1535/pSK1002 assessed as growth factor ratio at 1.25 mg/ml by umuC assay in presence of S9 fraction; type: toxicity, organism-based; conditions: salmonella enterica subsp. enterica serovar typhimurium; method in brief: as §2
[23] = test system: Salmonella typhimurium; assay: Genotoxicity against Salmonella typhimurium TA98 assessed as fold increase in revertants at 0.156 mg/ml after 90 mins by Ames MPF test in presence of S9 fraction relative to baseline; type: toxicity, organism-based; conditions: salmonella enterica subsp. enterica serovar typhimurium, s9, 1.5 h; method in brief: as §1
[24] = test system: Salmonella typhimurium; assay: Genotoxicity against Salmonella typhimurium TA100 assessed as fold increase in revertants at 2.5 mg/ml after 90 mins by Ames MPF test in absence of S9 fraction relative to baseline; type: toxicity, organism-based; conditions: salmonella enterica subsp. enterica serovar typhimurium, 1.5 h; method in brief: as §1

MIC [11] [µg/mL]	MIC [15] [µg/mL]	MIC [16] [µg/mL]	MIC [19] [µg/mL]	Structure (SMILES)	fold change (FC) [1]	fold change (FC) [2]	fold change (FC) [3]	Ratio [4]	Ratio [5]	fold change (FC) [6]	fold change (FC) [7]	Ratio [8]	fold change (FC) [9]	fold induction at 5 mg/ml [10]	fold change (FC) [12]	Ratio [13]	fold change (FC) [14]	fold induction at 2.5 mg/ml [17]	fold change (FC) [18]	fold change (FC) [20]	also measured
125 (≈ 389 µM)	500 (≈ 1560 µM)	500 (≈ 1560 µM)	62.5 (≈ 195 µM)	Cn1nnnc1SCC(=O)N/N=C/c1ccccc1[N+](=O)[O-]	1.35	1.11	1.14	1.068	0.969	1.96	1.63	0.922	1.93	1.19	1.33	1.03	1.22	1.63	0.83	1.7	fold change (FC) [21]: 1.28; Ratio [22]: 0.879; fold change (FC) [23]: 1; fold change (FC) [24]: 0.67
500 (≈ 1700 µM)	250 (≈ 849 µM)	125 (≈ 425 µM)	500 (≈ 1700 µM)	Cn1nnnc1SCC(=O)N/N=C/c1ccccc1F	0.66	1.14	1.59	1.045	0.935	0.95	0.64	1.699	0.88	0.284	0.29	1.559	0.71	0.779	0.23	0.58	fold change (FC) [21]: 0.66; Ratio [22]: 1.163; fold change (FC) [23]: 0.29; fold change (FC) [24]: 0.17
500 (≈ 1710 µM)	1000 (≈ 3420 µM)	500 (≈ 1710 µM)	1000 (≈ 3420 µM)	Cn1nnnc1SCC(=O)N/N=C/c1ccc(O)cc1	0.63	0.63	0.26	1.009	1.13	0.13	0.52	1.663	0.59	0.419	0.91	1.397	0.53	0.979	0.66	0.82	fold change (FC) [21]: 0.7; Ratio [22]: 1.277; fold change (FC) [23]: 0.32; fold change (FC) [24]: 0.33

The remaining lines, values behind:

Structure (SMILES)	MIC [11] [µg/mL]	MIC [15] [µg/mL]	MIC [16] [µg/mL]	MIC [19] [µg/mL]	fold change (FC) [1]	fold change (FC) [2]	fold change (FC) [3]	Ratio [4]	Ratio [5]	fold change (FC) [6]	fold change (FC) [7]	Ratio [8]	fold change (FC) [9]	fold induction at 5 mg/ml [10]	fold change (FC) [12]	Ratio [13]	fold change (FC) [14]	fold induction at 2.5 mg/ml [17]	fold change (FC) [18]	fold change (FC) [20]	also measured
CN(C)c1ccc(/C=N/NC(=O)CSc2nnnn2C)cc1	62.5 (≈ 196 µM)	500 (≈ 1570 µM)	125 (≈ 391 µM)	50 (≈ 157 µM)	0.33	0.86	0	0.962	1.268	0	0.32	1.992	0.26	0.379	1	1.743	0.57	0.88	1.38	0.26	fold change (FC) [21]: 0.18; Ratio [22]: 1.538; fold change (FC) [23]: 0.86; fold change (FC) [24]: 1.14
COc1ccc(/C=N/NC(=O)CSc2nnnn2C)cc1	125 (≈ 408 µM)	500 (≈ 1630 µM)	500 (≈ 1630 µM)	500 (≈ 1630 µM)	0.46	0.84	0.33	1.028	1.117	0.33	0.16	1.83	0.81	0.568	0.2	1.166	0.84	1.04	0.3	0.5	fold change (FC) [21]: 0.89; Ratio [22]: 1.294; fold change (FC) [23]: 0.42; fold change (FC) [24]: 0.6
